What was measured:
[1] = molecular target: T1, ATP-dependent translocase ABCB1 (Homo sapiens, UniProt P08183); test: Reversal of Pgp-1-mediated multidrug resistance in human SW620 cells assessed as potentiation of paclitaxel cytotoxicity at 3 uM treated for 2 hrs prior to paclitaxel challenge measured after 72 hrs by MTT assay relative to paclitaxel alone-treated control; assay type: cell-based; details: sw-620, 72 h
In short: (§1)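 MTT reversal assay. Cells seeded 5000–6000/well and attached 24 h; modulator added 2 h before graded paclitaxel; 72 h at 37 °C; MTT 4 h, DMSO solubilisation, A570. Paclitaxel IC50 taken from killing curves. Fold-resistance = paclitaxel IC50 (± modulator) ÷ paclitaxel IC50 in parental SW620 or HEK293. Four independent experiments in triplicate, mean ± SEM. Cells drug-free >2 weeks beforehand.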

[2] = molecular target: T1, ATP-dependent translocase ABCB1; test: Reversal of Pgp-1-mediated multidrug resistance in human HEK293 cells overexpressing human ABCB1 assessed as potentiation of paclitaxel cytotoxicity at 10 uM treated for 2 hrs prior to paclitaxel challenge measured after 72 hrs by MTT assay relative to paclitaxel alone-treated control; assay type: cell-based; details: hek293, 72 h
In short: (§2)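 Cells seeded at 5000–6000/well, attached 24 h at 37 °C, 5% CO2, then preincubated 2 h ± reversal agent before paclitaxel dilutions; after 72 h, MTT (4 mg/mL) 4 h, formazan dissolved in DMSO, absorbance 570 nm. Paclitaxel IC50 from killing curves; fold-resistance = IC50 divided by parental paclitaxel IC50. Four independent experiments in triplicate. HEK lines kept with G418 (2 mg/mL).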

[3] = molecular target: T1, ATP-dependent translocase ABCB1; test: Stimulation of ATPase activity of ABCB1 (unknown origin) expressed in High Five insect cell membrane assessed as ATP hydrolysis at >2.5 uM relative to control
[4] = molecular target: T1, ATP-dependent translocase ABCB1; test: Reversal of Pgp-1-mediated multidrug resistance in human HEK293 cells assessed as potentiation of paclitaxel cytotoxicity at 10 uM treated for 2 hrs prior to paclitaxel challenge measured after 72 hrs by MTT assay relative to paclitaxel alone-treated control; assay type: cell-based; details: hek293, 72 h; in short: as §2
[5] = molecular target: T1, ATP-dependent translocase ABCB1; test: Reversal of Pgp-1-mediated multidrug resistance in human SW620 cells assessed as potentiation of paclitaxel cytotoxicity at 1 uM treated for 2 hrs prior to paclitaxel challenge measured after 72 hrs by MTT assay relative to paclitaxel alone-treated control; assay type: cell-based; details: sw-620, 72 h; in short: as §1
[6] = Cytotoxicity against human HEK293 cells assessed as cell survival at 10 uM by MTT assay; assay type: cell-based; details: read-out: Activity
In short: (§3)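 Cells seeded at 5000–6000 per well in triplicate, attached 24 h at 37 °C, 5% CO2, then exposed to compound for 72 h. MTT (4 mg/mL) added for 4 h, formazan dissolved in DMSO, absorbance read at 570 nm. Four independent experiments. HEK/ABCB1 and HEK293 kept in DMEM with G418 (2 mg/mL). All lines drug-free for over 2 weeks beforehand.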

[7] = molecular target: T1, ATP-dependent translocase ABCB1; test: Stimulation of ATPase activity of ABCB1 (unknown origin) expressed in High Five insect cell membrane assessed as ATP hydrolysis at 0.5 to 2.5 uM relative to control
[8] = molecular target: T1, ATP-dependent translocase ABCB1; test: Reversal of Pgp-1-mediated multidrug resistance in human SW620 cells assessed as potentiation of paclitaxel cytotoxicity at 10 uM treated for 2 hrs prior to paclitaxel challenge measured after 72 hrs by MTT assay relative to paclitaxel alone-treated control; assay type: cell-based; details: sw-620, 72 h; in short: as §2
[9] = molecular target: T1, ATP-dependent translocase ABCB1; test: Reversal of Pgp-1-mediated multidrug resistance in human HEK293 cells assessed as potentiation of paclitaxel cytotoxicity at 1 uM treated for 2 hrs prior to paclitaxel challenge measured after 72 hrs by MTT assay relative to paclitaxel alone-treated control; assay type: cell-based; details: hek293, 72 h; in short: as §1
[10] = molecular target: T1, ATP-dependent translocase ABCB1; test: Stimulation of ATPase activity of ABCB1 (unknown origin) expressed in High Five insect cell membrane assessed as ATP hydrolysis
In short: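 Vanadate-sensitive ATPase of P-gp in crude High Five membranes (10 μg protein/100 μL). Compound 0–10 μM, with and without 0.3 mM sodium orthovanadate, in ATPase assay buffer. […] Three independent experiments in duplicate, mean ± SEM.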

[11] = molecular target: T1, ATP-dependent translocase ABCB1; test: Reversal of Pgp-1-mediated multidrug resistance in human SW620/Ad300 cells overexpressing ABCB1 assessed as potentiation of paclitaxel cytotoxicity at 3 uM treated for 2 hrs prior to paclitaxel challenge measured after 72 hrs by MTT assay relative to paclitaxel alone-treated control; assay type: cell-based; details: sw-620, 72 h; in short: as §1
[12] = molecular target: T1, ATP-dependent translocase ABCB1; test: Reversal of Pgp-1-mediated multidrug resistance in human HEK293 cells overexpressing human ABCB1 assessed as potentiation of paclitaxel cytotoxicity at 3 uM treated for 2 hrs prior to paclitaxel challenge measured after 72 hrs by MTT assay relative to paclitaxel alone-treated control; assay type: cell-based; details: hek293, 72 h; in short: as §1
[13] = Cytotoxicity against human SW620 cells assessed as cell survival at 10 uM by MTT assay; assay type: cell-based, SW-620; details: read-out: Activity; in short: as §3
[14] = molecular target: T1, ATP-dependent translocase ABCB1; test: Reversal of Pgp-1-mediated multidrug resistance in human HEK293 cells assessed as potentiation of paclitaxel cytotoxicity at 3 uM treated for 2 hrs prior to paclitaxel challenge measured after 72 hrs by MTT assay relative to paclitaxel alone-treated control; assay type: cell-based; details: hek293, 72 h; in short: as §1
[15] = molecular target: T1, ATP-dependent translocase ABCB1; test: Reversal of Pgp-1-mediated multidrug resistance in human HEK293 cells overexpressing human ABCB1 assessed as potentiation of paclitaxel cytotoxicity at 1 uM treated for 2 hrs prior to paclitaxel challenge measured after 72 hrs by MTT assay relative to paclitaxel alone-treated control; assay type: cell-based; details: hek293, 72 h; in short: as §1
[16] = molecular target: T1, ATP-dependent translocase ABCB1; test: Inhibition of human wild type P-gp expressed in BacMam virus infected human HeLa cells assessed as calcein-AM accumulation after 10 mins by flow cytometry; assay type: cell-based
In short: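 HeLa cells transduced with BacMam WT-P-gp (10–15 particles/cell); 10 mM butyric acid added after 3–4 h, grown overnight at 37 °C. Trypsinized cells exposed to compound, then 0.5 μM calcein-AM for 10 min at 37 °C in the dark. […] Two independent experiments in triplicate, ± SD.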

[17] = molecular target: T1, ATP-dependent translocase ABCB1; test: Displacement of […] from ABCB1 (unknown origin) expressed in High Five insect cell membrane at >5 uM preincubated for 10 mins by autoradiography
In short: (§4)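 Compound 0–20 μM, 10 min at 37 °C. Then [125I]-IAAP (2200 Ci/mmol; 4–6 nM) added for 5 min under minimal light. UV 365 nm for 10 min, labeling read by autoradiography. Two independent experiments; curve fitted by one-phase decay.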

[18] = Cytotoxicity against human HEK293 cells overexpressing human ABCB1 assessed as cell survival at 10 uM by MTT assay; assay type: ADME, cell-based; details: HEK293 cells that overexpress human ABCB1, read-out: Activity; in short: as §3
[19] = molecular target: T1, ATP-dependent translocase ABCB1; test: Reversal of Pgp-1-mediated multidrug resistance in human SW620/Ad300 cells overexpressing ABCB1 assessed as potentiation of paclitaxel cytotoxicity at 1 uM treated for 2 hrs prior to paclitaxel challenge measured after 72 hrs by MTT assay relative to paclitaxel alone-treated control; assay type: cell-based; details: sw-620, 72 h; in short: as §1
[20] = Cytotoxicity against human SW620/Ad300 cells overexpressing ABCB1 assessed as cell survival at 10 uM by MTT assay; assay type: ADME, cell-based, SW-620; details: SW620/Ad300 cells that overexpress ABCB1, read-out: Activity; in short: as §3
[21] = Retardation factor of the compound using EtOAc-n-hexane at ratio of 3:2 by thin layer chromatography; assay type: physicochemical
[22] = molecular target: T1, ATP-dependent translocase ABCB1; test: Reversal of Pgp-1-mediated multidrug resistance in human SW620/Ad300 cells overexpressing ABCB1 assessed as potentiation of paclitaxel cytotoxicity at 10 uM treated for 2 hrs prior to paclitaxel challenge measured after 72 hrs by MTT assay relative to paclitaxel alone-treated control; assay type: cell-based; details: sw-620, 72 h; in short: as §2
[23] = molecular target: T1, ATP-dependent translocase ABCB1; test: Displacement of […] from ABCB1 (unknown origin) expressed in High Five insect cell membrane preincubated for 10 mins by autoradiography; in short: as §4
[24] = Retention time of the compound by HPLC analysis; assay type: physicochemical
In short: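 Reverse-phase C18 HPLC, isocratic acetonitrile/water 60:40, 1.0 mL/min, UV 254 nm; purity from major-peak area.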

T1 sequence (P08183 whole entry): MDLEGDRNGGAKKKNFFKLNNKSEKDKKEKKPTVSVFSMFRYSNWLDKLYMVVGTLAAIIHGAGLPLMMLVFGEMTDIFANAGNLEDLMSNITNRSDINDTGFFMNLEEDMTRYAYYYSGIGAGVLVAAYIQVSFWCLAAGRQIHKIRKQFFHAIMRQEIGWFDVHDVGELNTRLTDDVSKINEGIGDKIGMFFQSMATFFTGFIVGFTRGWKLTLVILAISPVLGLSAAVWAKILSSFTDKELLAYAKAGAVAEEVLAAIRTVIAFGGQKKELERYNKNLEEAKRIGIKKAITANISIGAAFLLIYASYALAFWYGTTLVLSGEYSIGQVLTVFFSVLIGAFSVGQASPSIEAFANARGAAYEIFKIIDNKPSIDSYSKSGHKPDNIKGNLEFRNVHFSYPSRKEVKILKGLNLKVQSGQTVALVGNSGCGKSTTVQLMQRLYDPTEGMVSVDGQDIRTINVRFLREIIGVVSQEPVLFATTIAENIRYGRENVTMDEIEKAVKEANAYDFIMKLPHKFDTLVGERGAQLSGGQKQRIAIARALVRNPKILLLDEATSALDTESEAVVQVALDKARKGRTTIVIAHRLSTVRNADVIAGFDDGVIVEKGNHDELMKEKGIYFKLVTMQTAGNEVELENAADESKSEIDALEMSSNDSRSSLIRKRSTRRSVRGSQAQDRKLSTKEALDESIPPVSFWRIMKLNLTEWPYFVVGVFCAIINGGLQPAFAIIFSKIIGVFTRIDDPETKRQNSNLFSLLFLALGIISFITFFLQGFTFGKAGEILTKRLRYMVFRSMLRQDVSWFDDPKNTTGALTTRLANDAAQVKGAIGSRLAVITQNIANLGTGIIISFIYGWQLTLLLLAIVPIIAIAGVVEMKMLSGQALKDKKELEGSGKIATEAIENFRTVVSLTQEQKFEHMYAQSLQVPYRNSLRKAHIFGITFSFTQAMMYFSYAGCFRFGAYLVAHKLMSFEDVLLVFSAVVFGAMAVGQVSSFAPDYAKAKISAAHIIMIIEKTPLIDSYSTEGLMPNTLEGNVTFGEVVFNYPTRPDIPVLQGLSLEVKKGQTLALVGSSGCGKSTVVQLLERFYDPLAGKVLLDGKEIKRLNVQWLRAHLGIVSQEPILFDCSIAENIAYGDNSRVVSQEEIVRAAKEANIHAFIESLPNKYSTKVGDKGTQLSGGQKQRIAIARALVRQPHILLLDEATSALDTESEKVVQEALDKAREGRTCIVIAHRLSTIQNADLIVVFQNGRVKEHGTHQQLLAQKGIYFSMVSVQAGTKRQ

## COc1cc(C(=O)N[C@H](c2nc(C(=O)Nc3ccccc3C(=O)c3ccccc3)cs2)C(C)C)cc(OC)c1OC
[1]
  Ratio: 1
[2]
  Ratio: 2
[3]
  Ratio: 1.8
[4]
  Ratio: 1
[5]
  Ratio: 1.2
[6]
  viability at 10 µM: > 85%
[7]
  Ratio: 2
[8]
  Ratio: 1
[9]
  Ratio: 1
[10]
  EC50: 0.027 µM
[10]; human
  Activity: Dose-dependent effect
[11]
  Ratio: 8.5
[12]
  Ratio: 3.1
[13]
  viability at 10 µM: > 85%
[14]
  Ratio: 1
[15]
  Ratio: 12.9
[16]
  IC50: 1 µM
[16]; human, hela, 10 min
  inhibition (INH): Dose-dependent effect
[17]
  IC50: 0.72 µM
[17]; human
  inhibition (INH): 90%
[18]
  viability at 10 µM: > 85%
[19]
  Ratio: 31
[20]
  viability at 10 µM: > 85%
[21]
  Rf: 0.45
[22]
  Ratio: 1.8
[23]
  inhibition (INH): Dose-dependent effect
[24]
  Retention_time: 9.4 min

From ChEMBL document CHEMBL3259707, “Design and synthesis of human ABCB1 (P-glycoprotein) inhibitors by peptide coupling of diverse chemical scaffolds on carboxyl and amino termini of (S)-valine-derived thiazole amino acid” (J Med Chem, 2014)
